# Experimental data: ChEMBL document CHEMBL4017517, “Small Molecule Inhibitors Simultaneously Targeting Cancer Metabolism and Epigenetics: Discovery of Novel Nicotinamide Phosphoribosyltransferase (NAMPT) and Histone Deacetylase (HDAC) Dual Inhibitors” (J Med Chem, 2017)
# Activity calls are given as the source filed them. The calls are words filed in the database; no cut-off is given here.
# Experiments:
# [1] = target: Histone deacetylase 1 (Homo sapiens, UniProt Q13547); experiment: Inhibition of human recombinant HDAC1 (1 to 482 residues) expressed in Baculovirus using Ac-Leu-Gly-Lys(Ac)-AMC as substrate preincubated for 5 mins followed by substrate addition measured after 30 mins by fluorescence assay
# Chain of Histone deacetylase 1 (Q13547 whole entry, the tested form may be a part): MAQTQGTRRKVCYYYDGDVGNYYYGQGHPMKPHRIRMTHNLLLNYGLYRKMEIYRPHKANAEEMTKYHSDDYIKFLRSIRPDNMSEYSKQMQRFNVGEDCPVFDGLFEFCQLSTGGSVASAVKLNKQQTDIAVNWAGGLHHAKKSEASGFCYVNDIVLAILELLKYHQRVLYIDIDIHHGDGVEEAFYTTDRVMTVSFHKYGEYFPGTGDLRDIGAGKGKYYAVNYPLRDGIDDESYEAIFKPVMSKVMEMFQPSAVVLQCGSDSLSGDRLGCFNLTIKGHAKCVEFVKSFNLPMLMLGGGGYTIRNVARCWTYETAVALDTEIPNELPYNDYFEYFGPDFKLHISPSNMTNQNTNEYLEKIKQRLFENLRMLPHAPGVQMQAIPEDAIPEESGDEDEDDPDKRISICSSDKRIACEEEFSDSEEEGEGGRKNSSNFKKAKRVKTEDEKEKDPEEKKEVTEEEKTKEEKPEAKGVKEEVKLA
# [2] = target: Nicotinamide phosphoribosyltransferase (Homo sapiens, UniProt P43490); experiment: Inhibition of human recombinant NAMPT using NAM as substrate preincubated for 5 mins followed by substrate addition measured after 15 mins by fluorescence assay
# Chain of Nicotinamide phosphoribosyltransferase (P43490 whole entry): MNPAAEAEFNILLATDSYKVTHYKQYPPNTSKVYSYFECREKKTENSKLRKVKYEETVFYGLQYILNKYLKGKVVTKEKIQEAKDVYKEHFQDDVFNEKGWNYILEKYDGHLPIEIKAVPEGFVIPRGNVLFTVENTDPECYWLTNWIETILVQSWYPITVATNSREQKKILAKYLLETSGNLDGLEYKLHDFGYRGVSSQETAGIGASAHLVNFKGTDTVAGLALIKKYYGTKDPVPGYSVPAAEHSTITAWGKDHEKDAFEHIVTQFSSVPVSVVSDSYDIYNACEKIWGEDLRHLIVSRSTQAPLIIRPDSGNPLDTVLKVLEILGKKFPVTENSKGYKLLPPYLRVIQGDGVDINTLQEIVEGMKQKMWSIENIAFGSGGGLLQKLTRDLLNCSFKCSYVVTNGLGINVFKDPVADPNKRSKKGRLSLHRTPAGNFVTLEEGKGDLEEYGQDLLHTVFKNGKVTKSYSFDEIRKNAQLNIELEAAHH
# [3] = test system: HCT-116; experiment: cells; type: functional, cell-based; conditions: Homo sapiens, HCT-116, 72 h
# [4] = test system: HepG2; experiment: cells; type: functional, cell-based; conditions: Homo sapiens, HepG2, 72 h
# [5] = test system: MDA-MB-231; experiment: cells; type: functional, cell-based; conditions: Homo sapiens, MDA-MB-231, 72 h
# [6] = test system: HCT-116; experiment: Antitumor activity against human HCT116 cells xenografted in BALB/C nude mouse assessed as tumor growth inhibition at 25 mg/kg, po administered as single dose for 14 consecutive days measured after 30 to 33 days post implantation; type: functional, organism-based
# Summary of the method: (§1)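 Male BALB/C nude mice (18–20 g) bearing subcutaneous HCT116 right-axilla tumors; treatment started at about 100–300 mm³. Five mice per treatment, eight controls. Dosed po 25 mg/kg/day for 14 consecutive days as suspension in 0.5% carboxymethyl cellulose; controls got vehicle. Tumor volume (1/2 × length × width²) and body weight recorded every 3 days. Sacrifice day 30–33 post-implant.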
# [7] = Terminal half life in BALB/C nude mouse at 25 mg/kg, po; type: ADME, organism-based; conditions: in vivo, read-out: beta t1/2 (converted)
# Summary of the method: (§2)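 Mice given a single oral dose of 25 mg/kg. Plasma pharmacokinetics sampled to obtain terminal half-life and Cmax.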
# [8] = Cmax in BALB/C nude mouse at 25 mg/kg, po; type: ADME, organism-based; design: dose 25 mg/kg, route oral; conditions: in vivo; summary of the method: as §2
# [9] = test system: Mus musculus; experiment: Toxicity in BALB/C nude mouse xenografted with human HCT116 cells assessed as change in body weight at 25 mg/kg, po administered as single dose for 14 consecutive days measured during compound dosing; type: organism-based; conditions: in vivo; summary of the method: as §1
# [10] = test system: HCT-116; experiment: Induction of apoptosis in human HCT116 cells assessed as necrotic cells at 5 uM after 72 hrs by Annexin V-FITC/propidium iodide staining-based flow cytometric analysis (reference value: 1.25%); type: functional
# Summary of the method: (§3)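 HCT116 cells seeded at 5×10^5 cells/mL in six-well plates, treated at 5 μM for 72 h alongside vehicle. Cells trypsinized, washed twice in cold PBS, and resuspended in 1× binding buffer. Stained with annexin V-FITC 15 min at room temperature, then PI 15 min in dark, then flow cytometry.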
# [11] = test system: HCT-116; experiment: Induction of apoptosis in human HCT116 cells assessed as early apoptotic cells at 5 uM after 72 hrs by Annexin V-FITC/propidium iodide staining-based flow cytometric analysis (reference value: 7.82%); type: functional; summary of the method: as §3
# [12] = test system: HCT-116; experiment: Induction of apoptosis in human HCT116 cells assessed as late apoptotic cells at 5 uM after 72 hrs by Annexin V-FITC/propidium iodide staining-based flow cytometric analysis (reference value: 3.33%); type: functional; summary of the method: as §3
# [13] = test system: HCT-116; experiment: Antitumor activity against human HCT116 cells xenografted in BALB/C nude mouse assessed as tumor growth inhibition at 15 mg/kg, ip bid administered for 21 consecutive days measured after 30 to 33 days post implantation relative to control; type: functional; conditions: HCT-116, ip, read-out: TGI
# Summary of the method: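 HCT116 cells implanted subcutaneously in right axilla of male BALB/C nude mice (18–20 g). Dosing began at tumor volume about 100–300 mm³; five mice per treatment, eight controls. Given ip bid for 21 consecutive days in 0.1% Tween 80 in normal saline, with vehicle controls. Caliper volume TV = 1/2 × a × b² measured every 3 days. Mice sacrificed day 30–33 post-implant; TGI calculated at end of treatment.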
Compound,IC50 [1] [nM],IC50 [2] [nM],IC50 [3] [µM],IC50 [4] [µM],IC50 [5] [µM],TGI [6],half-life [7] [min],Cmax [8] [nM],Activity [9],Activity [10] [%],Activity [11] [%],Activity [12] [%],inhibition in vivo at 15 mg/kg [13] [%]
Nc1ccccc1NC(=O)c1ccc(CNC(=O)c2ccc3cn[nH]c3c2)cc1,240,> 2000,18,23,98,–,–,–,–,–,–,–,–
Nc1ccccc1NC(=O)c1ccc(NC(=S)NCc2cccnc2)cc1,1600,116 to 120,1,4.2,–,Active,108,2300,Non-Toxic,–,–,–,–
Nc1ccccc1NC(=O)c1ccc(NC(=S)NCc2cncc(Br)c2)cc1,350,> 2000,9.2,7.5,39,–,–,–,–,–,–,–,–
Nc1ccccc1NC(=O)c1ccc(CNC(=O)c2cc3cnccc3s2)cc1,83,> 2000,3,0.38,40,–,–,–,–,–,–,–,–
Nc1ccccc1NC(=O)c1ccc(Cn2cc(-c3ccc(NC(=O)NCc4cccnc4)cc3)nn2)cc1,41,18,> 100,8.1,> 100,–,–,–,–,–,–,–,–
Nc1ccccc1NC(=O)c1ccc(CNC(=O)c2ccn3ccnc3c2)cc1,87,> 2000,1.8,5.5,46,–,–,–,–,–,–,–,–
Nc1ccc(CNC(=S)Nc2ccc(C(=O)Nc3ccccc3N)cc2)cn1,200,> 2000,27,14,> 100,–,–,–,–,–,–,–,–
Nc1ccccc1NC(=O)c1ccc(NC(=S)NCc2ccc(Cl)nc2)cc1,250,> 2000,6.1,19,42,–,–,–,–,–,–,–,–
Nc1ccccc1NC(=O)c1ccc(CCn2cc(-c3cccnc3)nn2)cc1,180,190,5.5,3.2,41,–,–,–,–,–,–,–,–
Nc1ccccc1NC(=O)c1ccc(CNC(=O)c2cc3cccnc3[nH]2)cc1,33,> 2000,10,6.1,> 100,–,–,–,–,–,–,–,–
CC(=O)Nc1ccc(C(=O)Nc2ccccc2N)cc1 [TACEDINALINE],–,> 2000,10,10,–,–,–,–,–,3.71,10.81,20.75,–
Nc1ccccc1NC(=O)c1ccc(CNC(=O)c2cc3cnccc3[nH]2)cc1,84,> 2000,4,1.7,48,–,–,–,–,–,–,–,–
Nc1ccccc1NC(=O)c1ccc(NC(=O)/C(Cl)=C(\Cl)c2cccnc2)cc1,670,> 2000,2.4,0.56,13,–,–,–,–,–,–,–,–
Nc1ccccc1NC(=O)c1ccc(NC(=S)NCc2cncc(F)c2)cc1,440,> 2000,15,13,85,–,–,–,–,–,–,–,–
Nc1ccccc1NC(=O)c1ccc(NC(=S)NCc2ccc(F)nc2)cc1,370,> 2000,10,5.2,81,–,–,–,–,–,–,–,–
CC(C)(C)OC(=O)Nc1ccc(CNC(=O)Nc2ccc(C(=O)Nc3ccccc3N)cc2)cn1,3300,> 2000,100,100,> 100,–,–,–,–,–,–,–,–
Nc1ccccc1NC(=O)c1ccc(NC(=O)NCc2ccc(Cl)nc2)cc1,21,> 2000,5.2,2.4,34,–,–,–,–,–,–,–,–

Compound,IC50 [1] [nM],IC50 [2] [nM],IC50 [3] [µM],IC50 [4] [µM],IC50 [5] [µM],TGI [6],half-life [7] [min],Cmax [8] [nM],Activity [9],Activity [10] [%],Activity [11] [%],Activity [12] [%],inhibition in vivo at 15 mg/kg [13] [%]
Nc1ccccc1NC(=O)c1ccc(NC(=S)NCc2cccc(Cl)c2)cc1,180,> 2000,5.9,2.6,92,–,–,–,–,–,–,–,–
Nc1ccccc1NC(=O)c1ccc(CNC(=O)c2cc3ccncc3[nH]2)cc1,71,> 2000,3.3,4.7,41,–,–,–,–,–,–,–,–
Nc1ccccc1NC(=O)c1ccc(NC(=S)NCc2ccc(F)cc2)cc1,300,> 2000,15,8.8,> 100,–,–,–,–,–,–,–,–
O=C(/C=C/c1cccnc1)NCCCCC1CCN(C(=O)c2ccccc2)CC1 [DAPORINAD],–,–,1.6,0.89,1.3,–,–,–,–,–,–,–,39
Nc1ccccc1NC(=O)c1ccc(NC(=O)/C=C/c2cccnc2)cc1,620,230,48,2.7,> 100,–,–,–,–,–,–,–,–
Nc1ccccc1NC(=O)c1ccc(NC(=O)NCc2ccc(F)nc2)cc1,280,> 2000,14,13,91,–,–,–,–,–,–,–,–
O=S(=O)(c1ccc(NC(=S)NCc2cccnc2)cc1)N1CCCCC1,> 10000,–,41,5.3,–,–,–,–,–,1.62,29.11,11.4,–
Nc1ccccc1NC(=O)c1ccc(NC(=S)NCc2ccccc2F)cc1,300,> 2000,6.3,5.4,> 100,–,–,–,–,–,–,–,–
Nc1cccc(CNC(=S)Nc2ccc(C(=O)Nc3ccccc3N)cc2)c1,220,> 2000,2.8,3.3,> 100,–,–,–,–,–,–,–,–
Nc1ccc(CNC(=O)Nc2ccc(C(=O)Nc3ccccc3N)cc2)cn1,330,> 2000,7.3,3.1,> 100,–,–,–,–,–,–,–,–
Nc1ccccc1NC(=O)c1ccc(NC(=S)NCc2nc3ccccc3[nH]2)cc1,46,> 2000,22,31,> 100,–,–,–,–,–,–,–,–
Nc1ccccc1NC(=O)c1ccc(NC(=S)NCc2ccc3c(c2)OCO3)cc1,100,> 2000,8.4,5.1,> 100,–,–,–,–,–,–,–,–
Cc1ccc(CNC(=S)Nc2ccc(C(=O)Nc3ccccc3N)cc2)cn1,260,> 2000,11,11,63,–,–,–,–,–,–,–,–
Nc1ccccc1NC(=O)c1ccc(CNC(=O)c2ccc3cncn3c2)cc1,93,> 2000,7.4,3.4,54,–,–,–,–,–,–,–,–
Nc1ccccc1NC(=O)c1ccc(NC(=S)NCc2cccc(F)c2)cc1,170,> 2000,5.9,2.9,74,–,–,–,–,–,–,–,–
Nc1ccccc1NC(=O)c1ccc(NC(=O)NCc2cccnc2)cc1,220,550,9.4,5.1,> 100,–,–,–,–,–,–,–,–
